This passage reports relative binding affinity (RBA) results from ChEMBL document CHEMBL1124962, “Synthesis and structure-affinity of a series of 7 alpha-undecylestradiol derivatives: a potential vector for therapy and imaging of estrogen-receptor-positive cancers” (J Med Chem, 1990).

SMILES strings stand for the structures.

The target of assay [1] is T1, Estrogen receptor (Bos taurus) (UniProt Q9XSB5+P49884). The experiment in a line: Ratio of displacement of 17-beta-[3H]-estradiol from calf uterine estrogen receptor compared to 17-beta-estradiol after 20 hr incubation. In kind it is protein assay. In a few lines: (§1)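 Calf uterine cytosol (105000g, 60 min, 4 °C spin of homogenate in 5 mM sodium phosphate pH 7.5, 10 mM monothioglycerol, 10% glycerol; 0.68 mg protein in final mix) incubated at 4 °C without DMF with 10⁻⁹ M 17β-[³H]estradiol and nine competitor concentrations (3 × 10⁻¹²–10⁻⁶ M), triplicates. Dextran-coated charcoal separation, supernatant counted. RBA = IC50 ratio of estradiol to competitor ×100, mean of ≥3 experiments.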

Assay [2] deals with T1, Estrogen receptor (Bos taurus). The experiment in a line: Ratio of displacement of 17-beta-[3H]-estradiol from calf uterine estrogen receptor compared to 17-beta-estradiol after 12 hr incubation. In kind it is protein assay. In a few lines:
as §1

As to `C[C@]12CC[C@@H]3c4ccc(O)cc4C[C@@H](CCCCCCCCCCCOc4ccccc4)[C@H]3[C@@H]1CC[C@@H]2O`, the relative binding affinity (RBA) in assay [1] and in assay [2] was 0.1 throughout.
Turning to `C[C@]12CC[C@@H]3c4ccc(O)cc4C[C@@H](CCCCCCCCCCCO)[C@H]3[C@@H]1CC[C@@H]2O`, the relative binding affinity (RBA) is 2 in assay [1] and 2.9 in assay [2].
Taken in the same sequence, the figures for `C[C@]12CC[C@@H]3c4ccc(O)cc4CC[C@H]3[C@@H]1C[C@@H](I)[C@@H]2O` were 27.1 and 22.1.
In the same order, the values of `C[C@]12CC[C@@H]3c4ccc(O)cc4C[C@@H](CCCCCCCCCCCI)[C@H]3[C@@H]1CC[C@@H]2O` are 0.1 and 0.04.
Taken in the same sequence, the figures for `C[C@]12CC[C@@H]3c4ccc(O)cc4C[C@@H](CCCCCCCCCCCF)[C@H]3[C@@H]1CC[C@@H]2O` were 1.5 and 1.3.
Regarding `C=CCCCCCCCCC[C@@H]1Cc2cc(O)ccc2[C@H]2CC[C@]3(C)[C@@H](O)CC[C@H]3[C@H]12`, the relative binding affinity (RBA) in assay [1] and in assay [2] was 0.09 throughout.
Turning to `C[C@]12CC[C@@H]3c4ccc(O)cc4C[C@@H](CCCCCCCCCCCBr)[C@H]3[C@@H]1CC[C@@H]2O`, the relative binding affinity (RBA) came to 0.2 in assay [1] and 0.05 in assay [2].
In the same order, the values of `C[C@]12CC[C@@H]3c4ccc(O)cc4C[C@@H](CCCCCCCCCCCOc4ccc(I)cc4)[C@H]3[C@@H]1CC[C@@H]2O` are 0.09 and 0.1.
`C[C@]12CC[C@@H]3c4ccc(O)cc4C[C@@H](CCCCCCCCCCCCl)[C@H]3[C@@H]1CC[C@@H]2O`: the relative binding affinity (RBA) in assay [1] and in assay [2] was 0.7 each time.
